Published values pooled from the literature.
Lines come from different studies, so protocols differ.
Target: 5-hydroxytryptamine receptor 2B (HTR2B, Homo sapiens, UniProt P41595)

| SMILES | test | conditions | endpoint | value |
| --- | --- | --- | --- | --- |
| COCc1c(-c2cc3cc(C)cc(OC)c3s2)c2c(N)ncnn2c1CN1CCNC(=O)C1 | ligand displacement, radioligand | 10 µM | inhibition | 84% |
| COCCN(CCOC)C(=O)[C@@]12C[C@@H]1[C@@H](n1cnc3c(N)nc(Cl)nc31)[C@H](O)[C@@H]2O | ligand displacement, radioligand | 10 µM | inhibition | 36% |
| CC(C)N1CCC[C@H]1CNC(=O)c1cn(C2CCCC2)c(=O)c2c1c1ccccc1n2C | ligand displacement, radioligand | 10 µM | inhibition | 41% |
| CCN(CC)CCCC[C@H](NC(=O)[C@H](CC(C)C)NC(=O)[C@H](C)NC(=O)[C@H](Cc1ccccc1)NC(=O)c1ccc(C(C)(C)C)cc1)C(=O)N[C@@H](CO)C(=O)OC | ligand displacement, radioligand | 10 µM | inhibition | 7% |
| C[C@H](C(=O)N[C@H]1COc2ccccc2[C@@H]1S(C)(=O)=O)c1ccc(F)cc1 | ligand displacement | 10 µM | inhibition | -9% |
| Cn1cncc1[C@@](O)(COc1ccc(C#N)cc1-c1ccc(OC(F)(F)F)cc1)c1ccc(C#N)cc1 | ligand displacement | 10 µM | inhibition | 18.6% |
| CCC(N)Cc1cc(OC)c(COC)cc1OC (centres unmarked) | G protein activation, agonist, BRET | – | Emax | 43% |
| Clc1ccc2c(C3CCN(CCc4c[nH]c5ccccc45)CC3)c[nH]c2c1 | ligand displacement, radioligand | 10 µM | inhibition | 100% |
| CCOc1ccccc1NC(=O)c1ccccc1NS(=O)(=O)C1CC1 | ligand displacement, radioligand | 10 µM | inhibition | 63% |
| N#CC1(c2ccccn2)CCN(Cc2cc(C(=O)O)c(=O)n3ccccc23)CC1 | ligand displacement | 10 µM | inhibition | 3.23% |
| Nc1ncc(-c2nc(N3CCOCC3)nc(N3CCOCC3)n2)c(C(F)F)n1 | cell-free assay, radioligand | 10 µM | remaining signal | 94.1% |
| CC(Cc1ccccc1)NCCn1cnc2c1c(=O)n(C)c(=O)n2C (centres unmarked) | ligand displacement, radioligand | 10 µM | inhibition | 23% |
| c1ccc(C(NCCNC(c2ccccc2)c2ccccc2)c2ccccc2)cc1 | ligand displacement | 10 µM | inhibition | 79% |
| COc1cc2c3c(c1OC)-c1cc4c(cc1CC3N(C)CC2)OCO4 (racemic) | ligand displacement, radioligand | 10 µM | inhibition | 92.8% |
